Common to all, as to type: ADME, organism-based
A short description of data set [1]: Clearance in cystic fibrosis patient with lean body mass of 53 kg at 4 g, iv. The following applies: human, in vivo. In a few lines:
(§1)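 4 g piperacillin as a single 5-min IV infusion. Serial plasma sampled to 24 h and assayed by reversed-phase HPLC-UV (220 nm, mezlocillin internal standard, LOQ 0.200 mg/liter). Population PK model fitted in NONMEM with body size described by lean body mass and a CF-specific scale factor. Combined additive plus proportional residual error.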

A short description of data set [2]: Clearance in healthy human with lean body mass of 53 kg at 4 g, iv. The following applies: in vivo. In a few lines: as §1
The nature of data set [3]: Volume of distribution at steady state in cystic fibrosis patient at 4 g, iv. The following applies: human, in vivo, read-out: Vdss. In a few lines: (§2)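 Single 5-min IV infusion of 4 g piperacillin. Forearm-vein blood drawn from the arm opposite the infusion line pre-dose, at end of infusion, and 5 min to 24 h afterwards. Plasma iced, frozen at –70°C, acetonitrile-deproteinized with mezlocillin internal standard. Reversed-phase HPLC, UV 220 nm, linear 0.200–150 mg/liter. Unscaled parameters by noncompartmental analysis.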

The nature of data set [4]: Volume of distribution at steady state in healthy human with lean body mass of 53 kg at 4 g, iv. The following applies: in vivo, read-out: Vdss. The gist of the method: as §1
The test system of data set [5] is Homo sapiens. As to the kind of experiment: Peripheral volume of distribution in cystic fibrosis patient with lean body mass of 53 kg at 4 g, iv. The following applies: in vivo. The gist of the method:
as §1

A short description of data set [6]: Total clearance in healthy human at 4 g, iv. The following applies: in vivo. In a few lines:
as §2

Data set [7] can be described thus: Total clearance in cystic fibrosis patient at 4 g, iv. The note with it: human, in vivo. In a few lines:
as §2

Data set [8] can be described thus: Peak drug level in cystic fibrosis patient at 4 g, iv. The following applies: human, in vivo, read-out: Drug uptake. The gist of the method: as §2
Data set [9] in a line: Terminal half life in cystic fibrosis patient at 4 g, iv. The following applies: human, in vivo. The gist of the method: as §2
The nature of data set [10]: Terminal half life in healthy human at 4 g, iv. The following applies: in vivo. In a few lines: as §2
The nature of data set [11]: Mean residence time in healthy human at 4 g, iv. The note with it: in vivo. The gist of the method:
as §2

Data set [12] can be described thus: Volume of distribution at steady state in cystic fibrosis patient with lean body mass of 53 kg at 4 g, iv. The following applies: human, in vivo, read-out: Vdss. In a few lines: as §1
A short description of data set [13]: Mean residence time in cystic fibrosis patient at 4 g, iv. The note with it: human, in vivo. In a few lines:
as §2

Data set [14] can be described thus: Peak drug level in healthy human at 4 g, iv. The note with it: in vivo, read-out: Drug uptake. The gist of the method: as §2
Data set [15] in a line: Volume of distribution at steady state in healthy human at 4 g, iv. The following applies: in vivo, read-out: Vdss. In a few lines: as §2

The values that follow come from ChEMBL document CHEMBL1157367, “Systematic comparison of the population pharmacokinetics and pharmacodynamics of piperacillin in cystic fibrosis patients and healthy volunteers” (Antimicrob Agents Chemother, 2007).

In the case of `CCN1CCN(C(=O)N[C@@H](C(=O)N[C@@H]2C(=O)N3[C@@H]2SC(C)(C)[C@@H]3C(=O)O)c2ccccc2)C(=O)C1=O` [PIPERACILLIN], the clearance was 188 mL/min in data set [1], 188 mL/min in data set [2], 195 mL/min in data set [6] and 146 mL/min in data set [7]. Moreover, the Vd is 8.13 L in data set [3], 10.4 L in data set [4], 9.61 L in data set [12] and 11.8 L in [15]. In data set [5], this compound yielded a Vp/F of 3.12 L. Further, the values for the Cmax in [8] and in data set [14] were 767 µg/mL and 446 µg/mL, respectively. Further, the half-life in [9] was 41.4 min; in [10] it was 63 min. Besides, the MRT in data set [11] is 61.2 min; in data set [13], 51 min.

The clearance is a measure of how efficiently the substance is removed, as volume per time. A lower clearance goes with a low capacity for elimination. A word on the half-life: it is the time in which the quantity being followed falls by half. Broadly, the MRT is a mean duration of stay, worked out from the concentration-time curve.
